Assay results as given in ChEMBL document CHEMBL1153017 (Bioorg Med Chem, 2009).
One block for each molecule: values may come before it.

Columns and labels:
[1] = Chemical stability in HCl buffer of pH 1.2 simulating gastric fluid; type: physicochemical; conditions: simulated gi fluid
Method in brief: (§1)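 Hydrolysis run in pH 1.2 HCl buffer or pH 7.4 phosphate buffer, each with 1% Tween 20 and ionic strength 0.2 (KCl). Started by adding 200 µL of a 3 mg/mL methanol or acetonitrile stock to 9.8 mL of prewarmed buffer, held at 37 °C. Aliquots (20 µL) taken over time; remaining ester measured by HPLC.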

[2] = Chemical stability in phosphate buffer of pH 7.4 simulating intestinal fluid; type: physicochemical; conditions: simulated gi fluid; method in brief: as §1
Homo sapiens = species: Homo sapiens; experiment: Stability in human plasma assessed as hydrolysis half life
Rattus norvegicus [3] = experiment: Gastrointestinal toxicity in Wistar rat assessed as complete damage of mucosal layer and ulceration of submucosal cells at dose equivalent to 150 mg/kg of ibuprofen, po after 24 hrs by electron microscopy; type: organism-based, Submucosa; design: dose 150 mg/kg, route oral; conditions: in vivo
Method in brief: (§2)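 Male Wistar rats (150–200 g), three per group, fasted 12 h with water available. Given a daily oral dose in 0.5% CMC (1 mL suspension) for four successive days; control group got vehicle. Food withheld until 24 h after the last dose, then rats killed. Stomachs opened along the greater curvature, rinsed in saline, and random specimens examined by scanning electron microscopy after glutaraldehyde/osmium fixation, ethanol dehydration and amyl acetate.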

Rattus norvegicus [4] = experiment: Antiinflammatory activity in Wistar rat assessed as inhibition of carrageenan-induced paw edema at 150 mg/kg, po administered 30 mins before carrageenan challenge measured after 5 hrs; type: functional
Method in brief: (§3)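 Rats dosed orally with a suspension in 0.5% w/v aqueous carboxymethyl cellulose; controls got vehicle alone. 30 min later, 0.1 mL of fresh 1% carrageenan in normal saline injected subplantar into the right hind paw. Paw thickness measured by skin caliper at 0.5, 1, 2, 3, 4 and 5 h. % edema inhibition = [(VR−VL)control − (VR−VL)treated]/(VR−VL)control × 100. Values are means ± SEM.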

Rattus norvegicus [5] = experiment: Gastrointestinal toxicity in Wistar rat assessed as complete damage of mucosal layer and ulceration of submucosal cells at 150 mg/kg, po after 24 hrs by electron microscopy; type: organism-based, Submucosa; design: dose 150 mg/kg, route oral; conditions: in vivo; method in brief: as §2
Rattus norvegicus [6] = experiment: Antiinflammatory activity in Wistar rat assessed as inhibition of carrageenan-induced paw edema at 150 mg/kg, po administered 30 mins before carrageenan challenge measured after 0.5 hrs; type: functional; method in brief: as §3
Rattus norvegicus [7] = experiment: Antiinflammatory activity in Wistar rat assessed as inhibition of carrageenan-induced paw edema at 150 mg/kg, po administered 30 mins before carrageenan challenge measured after 1 hr; type: functional; method in brief: as §3
Rattus norvegicus [8] = experiment: Antiinflammatory activity in Wistar rat assessed as inhibition of carrageenan-induced paw edema at 150 mg/kg, po administered 30 mins before carrageenan challenge measured after 2 hrs; type: functional; method in brief: as §3
Rattus norvegicus [9] = experiment: Antiinflammatory activity in Wistar rat assessed as inhibition of carrageenan-induced paw edema at 150 mg/kg, po administered 30 mins before carrageenan challenge measured after 3 hrs; type: functional; method in brief: as §3
Rattus norvegicus [10] = experiment: Antiinflammatory activity in Wistar rat assessed as inhibition of carrageenan-induced paw edema at 150 mg/kg, po administered 30 mins before carrageenan challenge measured after 4 hrs; type: functional; method in brief: as §3
Rattus norvegicus [11] = experiment: Antiinflammatory activity in Wistar rat assessed as inhibition of carrageenan-induced paw edema at 20 mg/kg, po administered 30 mins before carrageenan challenge measured after 0.5 hrs; type: functional; method in brief: as §3
Rattus norvegicus [12] = experiment: Antiinflammatory activity in Wistar rat assessed as inhibition of carrageenan-induced paw edema at 20 mg/kg, po administered 30 mins before carrageenan challenge measured after 1 hr; type: functional; method in brief: as §3
Rattus norvegicus [13] = experiment: Antiinflammatory activity in Wistar rat assessed as inhibition of carrageenan-induced paw edema at 20 mg/kg, po administered 30 mins before carrageenan challenge measured after 2 hrs; type: functional; method in brief: as §3
Rattus norvegicus [14] = experiment: Antiinflammatory activity in Wistar rat assessed as inhibition of carrageenan-induced paw edema at 20 mg/kg, po administered 30 mins before carrageenan challenge measured after 3 hrs; type: functional; method in brief: as §3
Rattus norvegicus [15] = experiment: Antiinflammatory activity in Wistar rat assessed as inhibition of carrageenan-induced paw edema at 20 mg/kg, po administered 30 mins before carrageenan challenge measured after 4 hrs; type: functional; method in brief: as §3
Rattus norvegicus [16] = experiment: Antiinflammatory activity in Wistar rat assessed as inhibition of carrageenan-induced paw edema at 20 mg/kg, po administered 30 mins before carrageenan challenge measured after 5 hrs; type: functional; method in brief: as §3
Rattus norvegicus [17] = species: Rattus norvegicus; experiment: animal or person; conditions: Wistar, po, read-out: INH
Rattus norvegicus [18] = species: Rattus norvegicus; experiment: animal or person; conditions: Wistar, po, read-out: INH; remark: listed apart in the source
Rattus norvegicus [19] = species: Rattus norvegicus; experiment: animal or person; conditions: Wistar, po, read-out: INH; remark: listed apart in the source
Rattus norvegicus [20] = species: Rattus norvegicus; experiment: animal or person; conditions: Wistar, po, read-out: INH; remark: listed apart in the source
Rattus norvegicus [21] = species: Rattus norvegicus; experiment: animal or person; conditions: Wistar, po, read-out: INH; remark: listed apart in the source
Rattus norvegicus [22] = species: Rattus norvegicus; experiment: animal or person; conditions: Wistar, po, read-out: INH; remark: listed apart in the source

Stability [1]: Stable
Stability [2]: 1 days
half-life (Homo sapiens): 34 min
Compound: COc1ccc2cc(C(C)C(=O)OCn3c(=O)oc4ccc(Cl)cc43)ccc2c1 (stereo not drawn)

Stability [1]: Stable
Stability [2]: 1 days
half-life (Homo sapiens): 37 min
Compound: CC(C)Cc1ccc(C(C)C(=O)OCn2c(=O)oc3ccc(Cl)cc32)cc1 (stereo not drawn)
Activity (Rattus norvegicus [3]): Non-toxic

Stability [1]: Stable
Stability [2]: 1 days
Compound: Cc1cccc(Nc2ccccc2C(=O)OCn2c(=O)oc3ccc(Cl)cc32)c1C

Compound: CC(C)Cc1ccc(C(C)C(=O)O)cc1 (stereo not drawn) [IBUPROFEN]
inhibition in vivo at 150 mg/kg (Rattus norvegicus [4]): 41.7%
Activity (Rattus norvegicus [5]): Toxic
inhibition in vivo at 150 mg/kg (Rattus norvegicus [6]): 16.7%
inhibition in vivo at 150 mg/kg (Rattus norvegicus [7]): 16.7%
inhibition in vivo at 150 mg/kg (Rattus norvegicus [8]): 45.8%
inhibition in vivo at 150 mg/kg (Rattus norvegicus [9]): 62.5%
inhibition in vivo at 150 mg/kg (Rattus norvegicus [10]): 50%

Compound: Cc1cccc(Nc2ccccc2C(=O)O)c1C [MEFENAMIC ACID]
inhibition in vivo at 20 mg/kg (Rattus norvegicus [11]): 16.7%
inhibition in vivo at 20 mg/kg (Rattus norvegicus [12]): 18.3%
inhibition in vivo at 20 mg/kg (Rattus norvegicus [13]): 33.3%
inhibition in vivo at 20 mg/kg (Rattus norvegicus [14]): 41.7%
inhibition in vivo at 20 mg/kg (Rattus norvegicus [15]): 45.8%
inhibition in vivo at 20 mg/kg (Rattus norvegicus [16]): 33.3%

Compound: COc1ccc2cc([C@H](C)C(=O)O)ccc2c1 [NAPROXEN]
inhibition in vivo at 40 mg/kg (Rattus norvegicus [17]): 9.4%
inhibition in vivo at 40 mg/kg (Rattus norvegicus [18]): 16.3%
inhibition in vivo at 40 mg/kg (Rattus norvegicus [19]): 28.1%
inhibition in vivo at 40 mg/kg (Rattus norvegicus [20]): 46.9%
inhibition in vivo at 40 mg/kg (Rattus norvegicus [21]): 37.5%
inhibition in vivo at 40 mg/kg (Rattus norvegicus [22]): 18.8%
